According to ChEMBL document CHEMBL3259660, “Haloemodin as novel antibacterial agent inhibiting DNA gyrase and bacterial topoisomerase I” (J Med Chem, 2014):
≈ marks a conversion by molar mass, not a printed value. Calls of active or inactive are those of the source. The calls are words filed in the database; no cut-off is given here.

Columns and labels:
Staphylococcus aureus [1] = experiment: Antibacterial activity against methicillin-sensitive Staphylococcus aureus assessed as growth inhibition by agar dilution assay; assay type: functional
Procedure, shortened: (§1)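 Agar dilution MIC per CLSI (aerobic and anaerobic methods); compounds dissolved in DMSO, reference antibiotics in sterile water. MIC taken as lowest concentration with no visible growth; determined at least twice on separate days, higher value reported. Clinical isolate ranges summarized as MIC50/MIC90.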

[2] = tested on: Staphylococcus epidermidis; experiment: Antibacterial activity against methicillin-resistant Staphylococcus epidermidis assessed as growth inhibition by agar dilution assay; assay type: functional
Procedure, shortened: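 CLSI agar dilution MIC against aerobic and anaerobic strains. Test compounds were dissolved in DMSO and reference antibiotics in sterile water. MIC was taken as the lowest concentration showing no bacterial growth. Each MIC was determined at least twice on separate days, and the higher value was reported. E. coli PQ 37 was cultured in LA medium.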

Enterococcus faecalis = experiment: Antibacterial activity against vancomycin-sensitive Enterococcus faecalis assessed as growth inhibition by agar dilution assay; assay type: functional
Streptococcus pneumoniae = experiment: Antibacterial activity against Streptococcus pneumoniae ATCC 49619 assessed as growth inhibition by agar dilution assay; assay type: functional; procedure, shortened: as §1
Escherichia coli [3] = experiment: Antibacterial activity against Escherichia coli ATCC 25922 assessed as growth inhibition by agar dilution assay; assay type: functional; procedure, shortened: as §1
Escherichia coli [4] = experiment: Antibacterial activity against Escherichia coli assessed as growth inhibition by agar dilution assay; assay type: functional, organism-based; procedure, shortened: as §1
Staphylococcus aureus [5] = experiment: In vivo antibacterial activity against Staphylococcus aureus in New zealand rabbit keratitis model assessed as suppression of conjuctival congestion, conjuctival chemosis, infiltration, operative ulcer area and depth at 4.3 mg/ml administered topically every 4 hrs for four doses every day for 10 days starting 24 hrs post-infection by slit lamp biomicroscopy; assay type: functional, organism-based
Procedure, shortened: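 NZW rabbits (2.0−3.0 kg), anesthetized with iv sodium pentobarbital 30 mg/kg, given intracorneal S. aureus (about 7.5 × 10^6 CFU) from an overnight LB culture. Starting 24 h post-infection, 30 μL drops applied topically per eye every 4 h, four doses daily (8 a.m.–8 p.m.), for 10 days, masked. Test compound in PEG–water (1:1). Slit-lamp biomicroscopy before and after.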

[6] = Binding affinity to supercoiled pHOT-1 DNA assessed as unwinding of DNA helix by measuring shift of negative to positive supercoiled pHOT-1 at 10 to 150 uM treated 15 mins prior to Escherichia coli topoisomerase 1 addition for 30 mins by agarose gel electrophoresis
[7] = Binding affinity to supercoiled pHOT-1 DNA assessed as unwinding of DNA helix by measuring shift of negative to positive supercoiled pHOT-1 at 10 to 150 uM treated 15 mins prior to human topoisomerase 1 addition for 30 mins by agarose gel electrophoresis
[8] = target: T1, DNA topoisomerase 1 (Escherichia coli (strain K12)) (UniProt P06612); experiment: Inhibition of Escherichia coli topoisomerase 1-mediated pHOT-1 DNA relaxation treated with pHOT-1 substrate for 15 mins prior to enzyme addition for 30 mins by agarose gel electrophoresis
T1 sequence (whole entry): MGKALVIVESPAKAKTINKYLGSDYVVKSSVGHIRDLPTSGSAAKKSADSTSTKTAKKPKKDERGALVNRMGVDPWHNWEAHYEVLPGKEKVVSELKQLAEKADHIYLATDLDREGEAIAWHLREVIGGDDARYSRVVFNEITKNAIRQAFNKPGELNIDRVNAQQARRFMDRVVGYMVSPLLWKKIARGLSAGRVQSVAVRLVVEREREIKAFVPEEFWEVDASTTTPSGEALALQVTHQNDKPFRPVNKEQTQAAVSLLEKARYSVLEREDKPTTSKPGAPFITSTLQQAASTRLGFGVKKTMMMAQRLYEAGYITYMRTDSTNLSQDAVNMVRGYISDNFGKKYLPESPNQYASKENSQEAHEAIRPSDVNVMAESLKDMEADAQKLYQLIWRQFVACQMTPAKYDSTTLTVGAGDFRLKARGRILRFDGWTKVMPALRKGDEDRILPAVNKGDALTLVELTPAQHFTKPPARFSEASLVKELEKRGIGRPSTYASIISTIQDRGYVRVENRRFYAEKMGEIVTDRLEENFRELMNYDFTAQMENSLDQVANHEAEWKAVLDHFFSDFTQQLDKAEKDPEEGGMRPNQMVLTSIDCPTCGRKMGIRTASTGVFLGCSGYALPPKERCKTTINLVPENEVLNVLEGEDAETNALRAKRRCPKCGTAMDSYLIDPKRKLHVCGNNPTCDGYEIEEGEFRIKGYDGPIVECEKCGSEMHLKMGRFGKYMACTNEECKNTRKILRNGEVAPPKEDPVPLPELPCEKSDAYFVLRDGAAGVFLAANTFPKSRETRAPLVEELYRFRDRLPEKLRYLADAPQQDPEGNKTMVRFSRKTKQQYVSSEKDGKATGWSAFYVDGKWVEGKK

DNA topoisomerase 1 = target: T2, DNA topoisomerase 1 (Homo sapiens, UniProt P11387); experiment: Inhibition of human topoisomerase 1-mediated pHOT-1 DNA relaxation at 10 to 150 uM treated with pHOT-1 substrate for 15 mins prior to enzyme addition for 30 mins by agarose gel electrophoresis; details: 0.5 h
T2 sequence (P11387 whole entry): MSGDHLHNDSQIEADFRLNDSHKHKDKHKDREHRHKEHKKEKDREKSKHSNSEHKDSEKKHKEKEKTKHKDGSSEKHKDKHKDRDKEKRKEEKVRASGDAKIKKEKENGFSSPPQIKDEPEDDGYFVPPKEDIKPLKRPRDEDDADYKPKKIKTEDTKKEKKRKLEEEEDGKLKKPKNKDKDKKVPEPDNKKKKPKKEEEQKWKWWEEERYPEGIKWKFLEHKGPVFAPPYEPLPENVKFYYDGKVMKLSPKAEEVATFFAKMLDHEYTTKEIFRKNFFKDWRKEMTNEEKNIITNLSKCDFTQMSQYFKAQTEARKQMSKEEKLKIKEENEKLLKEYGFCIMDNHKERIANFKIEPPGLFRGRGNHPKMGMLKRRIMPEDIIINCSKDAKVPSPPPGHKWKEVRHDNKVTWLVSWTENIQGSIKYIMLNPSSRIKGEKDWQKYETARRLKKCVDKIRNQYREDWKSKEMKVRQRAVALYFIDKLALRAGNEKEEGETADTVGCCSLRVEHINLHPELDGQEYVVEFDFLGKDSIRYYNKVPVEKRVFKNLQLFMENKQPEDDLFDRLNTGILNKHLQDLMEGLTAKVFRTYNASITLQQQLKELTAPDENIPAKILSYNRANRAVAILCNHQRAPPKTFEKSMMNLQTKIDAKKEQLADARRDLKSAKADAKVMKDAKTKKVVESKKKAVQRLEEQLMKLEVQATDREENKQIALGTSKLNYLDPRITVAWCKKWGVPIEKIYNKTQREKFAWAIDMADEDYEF

[9] = target: DNA gyrase (Staphylococcus aureus) (UniProt P0A0K8+P20831); experiment: Inhibition of Staphylococcus aureus DNA gyrase-mediated double-stranded catenated kinetoplast DNA decatenation at 90 uM after 30 mins by agarose gel electrophoresis in presence of ATP; assay type: protein-complex assay
Procedure, shortened: (§2)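 kDNA decatenation: 200 ng catenated kDNA with 1 U S. aureus gyrase, E. coli gyrase or human Topo IIα in assay buffer with ATP, 37 °C for 30 min. Stopped with universal stop solution, resolved on 1% agarose, ethidium bromide stained, UV imaging.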

Escherichia coli [10] = experiment: Inhibition of Escherichia coli DNA gyrase-mediated double-stranded catenated kinetoplast DNA decatenation at 90 uM after 30 mins by agarose gel electrophoresis in presence of ATP; procedure, shortened: as §2

DNA gyrase (Staphylococcus aureus), sequence (P0A0K8 2-644 limits assumed): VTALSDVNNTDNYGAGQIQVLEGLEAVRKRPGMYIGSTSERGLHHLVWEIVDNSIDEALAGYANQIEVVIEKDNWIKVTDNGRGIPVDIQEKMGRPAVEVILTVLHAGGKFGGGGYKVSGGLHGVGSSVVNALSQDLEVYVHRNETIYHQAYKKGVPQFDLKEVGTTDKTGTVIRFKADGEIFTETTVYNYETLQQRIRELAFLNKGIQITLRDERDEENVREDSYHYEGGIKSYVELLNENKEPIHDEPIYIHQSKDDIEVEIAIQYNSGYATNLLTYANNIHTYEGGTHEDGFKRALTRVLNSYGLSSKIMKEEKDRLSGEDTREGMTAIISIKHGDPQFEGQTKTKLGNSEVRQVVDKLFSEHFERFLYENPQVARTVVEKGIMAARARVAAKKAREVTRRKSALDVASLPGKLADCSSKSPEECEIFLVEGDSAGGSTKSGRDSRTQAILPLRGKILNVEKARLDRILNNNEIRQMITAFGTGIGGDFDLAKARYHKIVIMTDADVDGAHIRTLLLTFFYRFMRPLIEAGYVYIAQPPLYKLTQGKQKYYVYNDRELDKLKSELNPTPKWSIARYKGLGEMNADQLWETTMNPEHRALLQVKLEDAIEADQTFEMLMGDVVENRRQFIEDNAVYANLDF
DNA gyrase (Staphylococcus aureus), sequence (P20831 whole entry partner): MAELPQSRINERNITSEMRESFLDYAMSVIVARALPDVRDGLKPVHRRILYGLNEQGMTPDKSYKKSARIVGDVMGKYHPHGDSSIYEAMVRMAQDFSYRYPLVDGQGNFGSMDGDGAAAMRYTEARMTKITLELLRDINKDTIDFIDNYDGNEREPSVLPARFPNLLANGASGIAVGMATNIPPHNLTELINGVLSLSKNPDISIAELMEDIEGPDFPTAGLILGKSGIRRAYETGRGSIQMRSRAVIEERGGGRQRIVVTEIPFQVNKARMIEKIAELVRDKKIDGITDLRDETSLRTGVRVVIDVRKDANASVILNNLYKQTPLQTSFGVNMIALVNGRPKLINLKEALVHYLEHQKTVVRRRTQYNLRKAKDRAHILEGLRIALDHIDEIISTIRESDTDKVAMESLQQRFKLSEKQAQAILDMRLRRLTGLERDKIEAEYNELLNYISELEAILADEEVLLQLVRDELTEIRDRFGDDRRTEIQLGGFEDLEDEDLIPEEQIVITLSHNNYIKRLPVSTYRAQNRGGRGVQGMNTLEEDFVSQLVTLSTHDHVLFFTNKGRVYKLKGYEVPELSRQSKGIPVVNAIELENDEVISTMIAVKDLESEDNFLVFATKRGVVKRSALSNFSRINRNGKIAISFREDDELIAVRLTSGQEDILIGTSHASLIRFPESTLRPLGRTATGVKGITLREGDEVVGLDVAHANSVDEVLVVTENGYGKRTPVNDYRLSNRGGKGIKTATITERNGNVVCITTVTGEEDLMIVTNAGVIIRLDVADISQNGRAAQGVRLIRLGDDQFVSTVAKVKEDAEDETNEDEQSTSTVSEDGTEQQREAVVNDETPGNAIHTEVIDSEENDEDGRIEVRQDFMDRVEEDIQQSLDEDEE

Cc1cc(O)c2c(c1)C(=O)c1c(I)c(O)c(I)c(O)c1C2=O
MIC (Staphylococcus aureus [1]): 8 µg/mL (≈ 15.3 µM)
MIC [2]: 4 µg/mL (≈ 7.66 µM)
MIC (Enterococcus faecalis): 8 µg/mL (≈ 15.3 µM)
MIC (Streptococcus pneumoniae): 64 µg/mL (≈ 123 µM)
MIC (Escherichia coli [3]): > 256 µg/mL
growth inhibition (GI) (Escherichia coli [4]): inactive
inhibition (Staphylococcus aureus [5]): Active
Activity [6]: inactive
Activity [7]: inactive
inhibition [8]: Dose-dependent effect
inhibition (INH) (DNA topoisomerase 1): Not Active
inhibition [9]: Active
inhibition (Escherichia coli [10]): Active
